# Shown are actives, neighbours in structure and some others; about 1.7% of the full set was active somewhere.
# Hsp70 activator – Hsp70 transcriptional activators, primary screen, cell-based, HeLa, Hsp70 promoter luciferase, luminescence, 10 µM. HeLa Hsp70 promoter luciferase reporter; scaled: vehicle 0, proteasome-inhibitor control 100%. activation, % at 10 µM. 200,000 tested, 0.04% active. AID 1203, 2008;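 active = activation above the mean across all tested compounds plus 3 SD, cutoff set per campaign, cut at about 5.5% in these data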
# EP2 modulator – EP2 receptor modulators, cAMP readout, primary screen, cell-based, HTRF cAMP, PGE2 stimulation; Prostaglandin E2 receptor EP2 subtype (Homo sapiens), P43116; 260,000 tested, 0.83% active; AID 940, 2007; induction, % at 25 µM; EP2-expressing cells, cAMP HTRF FRET, PGE2 co-stimulation;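 active = compounds whose cAMP rise, as percent of the full-agonist control response, exceeds 60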;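 also: rat C6 glioma line stably carrying human EP2 under a CMV promoter; the protocol text gives 20 µM as final concentration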
# Target sequence (P43116 whole entry, looked up): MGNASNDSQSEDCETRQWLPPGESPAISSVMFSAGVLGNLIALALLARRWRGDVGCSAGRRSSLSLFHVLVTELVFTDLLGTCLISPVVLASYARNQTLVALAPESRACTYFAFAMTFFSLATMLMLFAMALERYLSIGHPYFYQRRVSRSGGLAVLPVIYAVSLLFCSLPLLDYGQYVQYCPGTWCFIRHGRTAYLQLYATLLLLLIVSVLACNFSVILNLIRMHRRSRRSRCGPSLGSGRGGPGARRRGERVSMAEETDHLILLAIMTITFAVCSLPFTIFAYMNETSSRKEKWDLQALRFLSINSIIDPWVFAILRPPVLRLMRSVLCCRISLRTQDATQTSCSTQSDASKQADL
# Dynein transport – inhibitors of GR-EGFP nuclear translocation, primary screen, dynein cargo transport inhibitor project, imaging, high-content, 3617.4 mouse cells | test concentration mostly 20 µM; stimulated with dexamethasone, 1 µM; stronger effect = lower value | z-score, hits read low | 220,000 tested, 0.47% active;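 active = plate z-score of nuclear minus cytoplasmic receptor signal below a set negative limit, without overly bright fluorescence or cell loss, cut at about -3.5 in these data, passing the limit was not always enough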;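 also: z-score of nuclear minus cytoplasmic ring GR-EGFP intensity difference per well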
#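 Schedule: 48 h induction, then 1 h compound, then 30 min agonist, 37 °C. Buffer or medium: tetracycline-free induction medium containing charcoal-stripped FBS. Reagent: 1.0 µM final dexamethasone stimulus. Evaluation: nuclear versus cytoplasmic GR-EGFP signal, averaged per well. Signal: high-content fluorescence imaging after fixation.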
# EP2 antag – human EP2 receptor antagonists, primary screen, TR-FRET cAMP, C6 glioma cells | AID 1422, 2008 | C6 glioma cells expressing human EP2; cells stimulated with saturating PGE2 | 260,000 tested, 0.52% active | inhibition, % at 25 µM;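 active = percent inhibition above 40 after rounding to a whole number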;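 also: rat C6 glioma host cells with rolipram phosphodiesterase inhibitor present; the protocol text gives 20 µM as final concentration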
# Dynein confirm – dynein cargo transport inhibitors, GR-EGFP translocation, confirmation, imaging, high-content imaging, GR-EGFP cells; shares compounds with Dynein transport; 3617.4 GR-EGFP nuclear translocation imaging, dexamethasone-induced; calls only at 20 µM; 1,000 tested, 69% active;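 active = inhibition of receptor movement into the nucleus at or above a set limit in both runs, with normal cell brightness and cell count; inconclusive = limit reached in only one run, brightness and count normal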;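 also: dexamethasone at 1 µM final in well for 30 min; nuclear minus cytoplasmic GR-EGFP mean intensity difference in channel 2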
# A number is an active result; - = inactive; ? = inconclusive; . = no result shown; + = active, no number.
SMILES,Hsp70 activator,EP2 modulator,Dynein transport,EP2 antag,Dynein confirm
CC(=O)N1CCN(S(=O)(=O)c2ccc(F)c(Cl)c2)CC1,-,-,-,-,.
CCn1c(SCC(=O)Nc2cccc(C(=O)OC)c2)nnc1-c1ccco1,.,-,.,-,.
Cc1cccc(C2=NC(C(F)(F)F)(C(F)(F)F)c3c(n(-c4ccc(F)cc4)c(=O)[nH]c3=O)N2)c1,-,-,-3.74,-,-
O=C1NC(c2ccc(Cl)cc2)C(C(=O)c2cccs2)=C1O (configuration not stated),.,-,.,-,.
Cc1sc2ncn(C(C)C(=O)O)c(=O)c2c1-c1ccc(Cl)cc1 (configuration not stated),.,-,.,-,.
COc1cccc([C@@H]2C[C@H](C(=O)NC(C)(C)CO)N(C)S(=O)(=O)N2)c1,.,-,.,.,.
N#Cc1ccccc1Cn1cc(C#N)c2ccccc21,-,-,-,-,.
CCC(Sc1nc2ccccc2[nH]1)C(=O)Nc1cc(C)on1 (configuration not stated),-,-,-,-,.
CCCn1c(SCC(N)=O)nnc1-c1ccccn1,.,-,.,-,.
COc1cc(/C=C2\SC(=O)NC2=O)ccc1Oc1ccc([N+](=O)[O-])cc1[N+](=O)[O-],-,-,-3.8,-,?
COC(=O)c1cc(=O)n(-c2ccccc2)c(=Nc2ccccc2)s1,-,-,-3.9,-,+
O=C(O)[C@H](O)[C@@](O)(Cc1ccc(O)cc1)C(=O)O,.,-,.,-,.
CC1CCN(C(=O)c2ccc3c(Cl)c4c(nc3c2)CCCC4)CC1,-,-,-6,-,+
COc1cc(/C=C/C(=O)c2ccc(F)cc2)cc(OC)c1OC,-,-,-4.7,-,+
O=C(NC(=S)Nc1nc2c(s1)CSc1ccccc1-2)c1ccccc1,-,-,-3.5,-,-
CC1(C)C(=O)Nc2ccccc2N1C(=O)Cn1ncc(Cl)c(Cl)c1=O,.,-,-6.3,-,+
COc1ccccc1-c1cc(C(F)(F)F)nc(S(=O)(=O)CCCC(=O)O)n1,-,-,-,-,.
COC(=O)c1cc(=O)n(Cc2ccc(OC)c(OC)c2)c(=Nc2ccc(F)cc2)s1,-,-,-4.3,-,+
CCn1c(=O)oc2cc(S(=O)(=O)NCC3CCN(Cc4ccccc4)C3)ccc21 (configuration not stated),.,-,.,-,.
Cc1cc2c(cc3c(=O)n(CC(=O)OC4CCCCC4)nc(C)n32)s1,.,-,.,.,.
COc1cc(C(O)CO)ccc1O (configuration not stated),.,-,.,-,.
CCOC(=O)C(=Cc1cc(=O)c(OC)co1)C(=O)OCC,-,-,-4,-,+
Cc1ccc(/C(C#N)=C\c2ccc(N3CCOCC3)o2)cc1,-,-,-,-,.
O=c1[nH]c2cc3c(cc2cc1CN(Cc1ccco1)C(=S)NCC1CCCO1)OCO3 (configuration not stated),.,-,.,-,.
N#Cc1cccc(NC(=O)CSc2ccc3c4c(cccc24)C(=O)c2ccccc2-3)c1,-,-,-,-,+
SMILES,Hsp70 activator,EP2 modulator,Dynein transport,EP2 antag,Dynein confirm
CCOc1cc(/C=C2/COc3ccccc3C2=O)ccc1OCC(=O)N(C)C,-,-,-3.6,-,+
CCOC(=O)c1ccc(N=c2sc(C(=O)OC)cc(=O)n2-c2ccc(C(=O)OCC)cc2)cc1,-,-,-,-,.
C=CCOc1ccc(C2C(C#N)=C(N)OC3=C2C(=O)CCC3)cc1OCC (configuration not stated),.,-,.,-,.
COc1ccc(-c2c(C#N)c(N)nc3sc(C(=O)c4ccccc4)c(N)c23)cc1,-,-,-,-,-
Cc1ccccc1CS(=O)(=O)c1nnc([C@H](Cc2ccccc2)NC(=O)OC(C)(C)C)o1,-,-,-5.5,-,+
CCOC(=O)c1cn(-c2c(Cl)cccc2Cl)c2cc(Cl)c([N+](=O)[O-])cc2c1=O,-,-,-4.4,-,+
Cc1cc(C)nc(SCc2nnc(SCC(N)=O)n2C)n1,.,-,.,-,.
CC(CCO)[N+]1(C)CC[N+](C)(C)CC1 (configuration not stated),.,-,.,-,.
CCOc1cc(CN2CCC(C(=O)N3CCCC(C)C3)CC2)ccc1O (configuration not stated),.,-,.,-,.
COc1cccc(C(=O)C(C#N)=C(SC)SC)c1,.,-,-4.5,-,+
CS(=O)(=O)Nc1ccc(Cc2ccc(NS(C)(=O)=O)cc2)cc1,-,-,-,-,.
COc1cc2c(cc1OC)-c1cc(Nc3ccccc3)nc(=O)n1CC2,.,-,-,-,.
CCOCCCNC1=C(Cl)C(=O)c2ccccc2C1=O,.,-,-5.3,-,+
Cc1ccc(N2C(=O)CC(Sc3ncn[nH]3)C2=O)cc1C (configuration not stated),-,-,-6,-,-
Cc1ccc(C(=O)CSc2nnc3c(C)cc4cc5c(cc4n23)OCO5)cc1,.,-,.,-,.
CC(=O)Nc1ccc(SC[C@H](c2ccccc2)N2CCN(CCc3ccccc3)CCC2=O)cc1,.,-,-4.7,-,-
N#C/C(=C\c1cccs1)C(=O)c1ccccc1Cl,.,-,-4.9,113,+
CN1CC=C2C(C#N)=C(N)C(C#N)(C#N)C(Cc3ccccc3)C2C1 (configuration not stated),-,-,-,-,-
OCCCN=c1cc(-c2ccccc2)oc2ccc(Cl)cc12,-,-,-,-,.
CSC(SC)=C(C#N)C(=O)c1ccccc1,.,-,-4.8,48,+
COC(=O)c1cc(=O)n(CCc2ccc(OC)c(OC)c2)c(=Nc2ccc(F)c(Cl)c2)s1,-,-,-4,-,+
C=CCSc1nnc(C)c(/C=C/Nc2ccc(Cl)cc2)n1,-,-,-,-,+
COc1ccc([N+](=O)[O-])c(S(=O)(=O)c2ccccc2)n1,.,-,-5.53,-,+
O=C1C(Cl)=C(Nc2ccc3cn[nH]c3c2)C(=O)c2ccccc21,.,-,-3.88,-,+
CC(C)(C)n1nnnc1C(c1ccc(Cl)cc1)N1CCCc2ccccc21 (configuration not stated),-,-,-,-,.
CCn1c(SCC(=O)Nc2ccc(Cl)cc2)nnc1C1CCCCC1,.,-,.,-,.
COc1cc2c(cc1OC)-c1cc(N3CCc4ccccc43)nc(=O)n1CC2,.,-,-,-,.

# Screening data as filed in PubChem BioAssay.
